Screening data from PubChem BioAssay.
Compounds with a hit are over-represented: about 3.8% of the library has one in this group of screens.
KCNQ1 block – human KCNQ1 channel inhibition; AID 2642; B-score at 10 µM; P51787; 310,000 tested, 1.3% active; CHO-K1 KCNQ1, FluxOR thallium flux fluorescence; hits give high values;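 active means compounds whose thallium flux B-score, printed positive for inhibition, exceeds three library SD while starting fluorescence stays within three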;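 further: channel opened by potassium depolarization with thallium stimulus after 20 min compound exposure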
KCNK9 block – blocks the human KCNK9 two-pore domain potassium channel; Q9NPC2; HEK293 KCNK9, FluxOR thallium flux fluorescence; hits give low values; B-score at 10 µM; 310,000 tested, 1.2% active;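 active means ratio B-score over 3 SD below the library mean, with starting fluorescence within 5 SD of its mean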;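 further: negative B-score means less thallium flux so channel inhibition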
hERG protect – compounds protecting human hERG from proarrhythmic drug block; CHO-hERG, FluxOR thallium flux, dofetilide IC70 present; 310,000 tested, 0.51% active; activation (rescue from dofetilide block), less the hit threshold, % at 10 µM;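 active means activation above the mean of controls blocked by dofetilide plus 5 SD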;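 further: thallium influx through hERG after potassium depolarization seen as dye fluorescence rise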
KCNK3 block – human KCNK3 channel inhibition, primary screen; O14649; CHO-KCNK3 thallium flux, FluxOR fluorescence; hits give low values; B-score at 10 µM; 340,000 tested, 0.84% active;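 active means B-score under library mean minus 4 SD, starting fluorescence ratio at most library mean plus 5 SD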;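 further: more negative B-score means stronger inhibition of thallium flux through KCNK3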
Target sequence (O14649 whole entry, looked up): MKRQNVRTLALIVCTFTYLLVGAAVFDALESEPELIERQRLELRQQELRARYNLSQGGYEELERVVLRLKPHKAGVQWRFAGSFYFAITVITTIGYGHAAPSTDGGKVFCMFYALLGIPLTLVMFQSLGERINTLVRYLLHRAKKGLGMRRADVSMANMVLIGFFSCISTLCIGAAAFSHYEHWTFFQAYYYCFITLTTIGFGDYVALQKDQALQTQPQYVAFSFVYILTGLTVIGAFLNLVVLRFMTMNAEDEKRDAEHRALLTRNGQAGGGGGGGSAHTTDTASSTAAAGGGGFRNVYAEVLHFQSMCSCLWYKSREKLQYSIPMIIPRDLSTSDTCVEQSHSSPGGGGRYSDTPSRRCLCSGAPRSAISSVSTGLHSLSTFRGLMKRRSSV
Kir21 inh – Kir2.1 (mouse) channel inhibition; HEK293-Kir2.1, FluxOR thallium flux fluorescence; hits give low values; P35561; 310,000 tested, 0.85% active; B-score at 10 µM; AID 1672;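 active means fluorescence ratio B-score at or below minus 3 SD of library scores, with starting-brightness B-score within 2 SD, cut at about -4.2 in these data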;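 further: channel flux triggered by added potassium and thallium sulfate stimulus; B-score of peak minus minimum fluorescence over baseline after thallium stimulus; more negative B-score means stronger Kir2.1 block with less thallium influx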
KCNQ1 act – potentiates or activates the human KCNQ1 potassium channel. P51787. CHO-K1 KCNQ1, thallium flux FluxOR fluorescence; hits give high values. B-score at 10 µM. 310,000 tested, 0.35% active;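 active means fluorescence ratio B-score, a plate-corrected score, at least three library SD, with initial intensity B-score within 5 SD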
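Test system: CHO-K1 cells stably expressing KCNQ1 / Medium: assay buffer / Also added: depolarizing K+/Tl+ stimulus, K2SO4 and Tl2SO4 each 12.5 mM in 5x stock / Incubation: 90 min dye loading and 20 min compound exposure, both at room temperature / Signal: thallium influx via FluxOR fluorescence, kinetic imaging / Evaluation: B score of baseline-normalized fluorescence ratio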
An asterisk follows results filed as active; i = inactive; . = no result shown.

SMILES | KCNQ1 block | KCNK9 block | hERG protect | KCNK3 block | Kir21 inh | KCNQ1 act
CCOC(=O)CC(=O)CSc1nc2c(sc(=S)n2-c2ccccc2)c(=O)[nH]1 | i | i | -10 | i | 0.88 | i
O=C(c1ccco1)N1CCN(CCOCCOc2cccc3ccccc23)CC1 | i | i | -15 | i | 1.6 | i
CC(=O)/C=C\c1cn(-c2ncc(C(F)(F)F)cc2Cl)c2ccccc12 | 6* | i | -10 | i | 1.3 | i
S=c1nc(-c2ccc(Br)cc2)oc2c1CCCC2 | i | i | 14* | i | 0.55 | i
Clc1ccc(CSc2nnnn2-c2ccc3c(c2)OCO3)c(Cl)c1 | i | -7* | -8 | i | -0.48 | i
COc1cccc(-c2nnc(SCc3cccnc3)o2)c1 | i | i | -9 | i | -0.03 | i
Nn1c(SCC(=O)NC2CCCCC2)nnc1-c1ccco1 | . | . | . | i | . | .
O=C(CNCc1ccccn1)N1CCc2ccccc2C1 | i | i | -8 | i | 0.49 | i
O=C(OCC(=O)N1CCCCCC1)c1cccnc1Cl | . | . | . | i | . | .
Cc1ccc(Cn2c(C3CCCN3c3nc(-c4cc(Cl)c(N)c(Cl)c4)cs3)nc3cc(C(=O)NCCCO)ccc32)cc1 (stereo not drawn) | i | i | -4 | i | 0.61 | i
CCOC(=O)c1c(-c2ccccc2)oc2ccc(OCC(O)CN(C)C)cc12 (stereo not drawn) | i | i | -14 | i | -7.8* | i
Cc1cc(N/N=C/c2cccc(F)c2)nc(NCc2ccccc2)n1 | 8* | i | -31 | i | 0.14 | i
Cc1ccc(C(=O)NCCN2C3=NC[C@@H](Cc4ccccc4)N3C[C@H]2Cc2ccc(O)cc2)cc1Br | i | i | -24 | i | -6.8* | i
O=C1NC(c2ccccc2)=C(c2ccccc2)C1=O | . | . | . | i | . | .
O=C(O)c1ccc(CN2C(=O)c3cccc4c([N+](=O)[O-])ccc(c34)C2=O)cc1 | 10* | i | -8 | i | -0.2 | i
CC(O)(Cc1cccnc1)c1cccs1 (stereo not drawn) | . | . | . | i | . | .
O=S(=O)(NC(=S)NC1CCCCC1)c1ccc(Cl)cc1 | i | i | 5.5* | i | 0.47 | i
COc1cccc(NC(=O)COC(=O)c2cc(=O)c3ccccc3o2)c1 | . | . | . | i | . | .
Cc1ccc(NC(=O)c2cnc(N3CCN(c4ccccn4)CC3)c3ccccc23)c(Br)c1 | i | i | -10 | i | 0.91 | i
CC1CCN(CCCCOc2ccccc2-c2ccccc2)CC1 | i | i | -18 | i | -9.7* | i
COc1ccccc1NC(=O)Cc1noc(CSc2cc(C)c3ccccc3n2)n1 | i | i | -7 | -9* | -0.39 | i
C/C(=N/OC(=O)c1ccc(C)cc1)c1cccs1 | i | i | -7 | i | 0.91 | i
O=C(NC(=S)Nc1nc2ccc(F)cc2s1)c1ccco1 | i | i | 40* | i | 0.15 | 47*
O=[N+]([O-])c1ccc(O)c(-c2cc(C(F)(F)F)nc(-c3ccccc3)n2)c1 | 7* | i | -16 | i | 0.11 | i
Cc1ccc(S(=O)(=O)NC(=S)NC2CCCCC2)cc1 | i | i | 7.5* | i | -1 | i
SMILES | KCNQ1 block | KCNK9 block | hERG protect | KCNK3 block | Kir21 inh | KCNQ1 act
O=C(Nc1ccccc1)OCCNC1CCCCC1 | . | . | . | i | . | .
Cc1ccc2nc(C3CCN(CC(=O)N4CCCCCC4)CC3)[nH]c2c1 | i | i | -14 | i | -1.5 | i
NC(=O)N/N=C/c1ccc(-c2cccc(C(F)(F)F)c2)o1 | i | i | -18 | i | 0.01 | i
CCc1cc(=O)oc2c(C)c(O)c(CN3CCCCC3)cc12 | i | i | -12 | i | 0.8 | i
CC(C)(C)c1cc(CCC(=O)NCc2cccnc2)cc(C(C)(C)C)c1O | i | i | -4 | i | -5.1* | i
CCN(CC)S(=O)(=O)c1cccc(C(=O)N[C@H](C(=O)NNC(=O)c2ccccc2)C(C)C)c1 | i | i | 7.9* | i | 2.3 | 33*
Cc1nn(-c2ccccc2)c(C)c1/C=N/NC(=O)c1cc(C(C)(C)C)[nH]n1 | i | i | -13 | i | 0.59 | i
COc1ccc(-c2oc(NC(=O)CCl)c(C#N)c2-c2ccc(OC)cc2)cc1 | i | i | -3 | i | -0.02 | i
CCCCCCc1cc2cc(S(=O)(=O)c3ccc(Cl)cc3)c(=O)oc2cc1O | 11* | i | -1 | i | 1.6 | i
COC(=O)C1=C(C)NC(=O)/C1=C\c1cc(C)n(-c2cccc(C)c2)c1C | 9* | i | -17 | i | 2.3 | i
O=C(N/N=C/c1ccc2cccc(OCc3ccccc3)c2n1)c1ccc(Br)cc1 | i | i | 11* | i | 2.8 | i
COc1ccc(Cl)cc1S(=O)(=O)N1CCC(C(=O)NCCc2ccccc2)CC1 | i | i | -11 | i | -0.83 | i
COc1ccc(NS(=O)(=O)c2cccs2)cc1S(=O)(=O)N1CCOCC1 | i | i | -6 | i | 0.24 | i
CCCCCCn1c(-c2cccs2)n[nH]c1=S | i | i | 7.9* | i | -1.3 | i
CN(/N=C/c1ccc(-c2ccc([N+](=O)[O-])cc2)o1)c1ccccc1 | 8* | i | -6 | i | -1 | i
Cc1ncc(S(=O)(=O)c2ccc(Cl)cc2)c(-c2ccccc2)n1 | i | i | -7 | i | -4.8* | i
CN1C(=O)c2cccc3c(Cl)ccc(c23)C1=O | i | i | -9 | i | -1.4 | i
Cc1cc[n+](CC(=O)Nc2cc(C(F)(F)F)ccc2Cl)cc1 | i | i | 4.9* | i | -0.31 | i
Cc1cc(Sc2ncnc(N)c2[N+](=O)[O-])ncn1 | 6* | i | -24 | i | -1.2 | i
OCCN1CCN(CCCN2c3ccccc3Sc3ccc(Cl)cc32)CC1 | i | i | -15 | i | -5.6* | i
